Experimental data published in ChEMBL document CHEMBL1955770, “Inhibition of S/G2 phase CDK4 reduces mitotic fidelity” (J Biol Chem, 2006).

Columns and labels:
[1] = biological target: Serine/threonine-protein kinase 17A (Homo sapiens) (UniProt Q9UEE5); experiment: Inhibition of STK17A at 1 uM
[2] = biological target: Mitogen-activated protein kinase 10 (Homo sapiens) (UniProt P53779); experiment: Inhibition of JNK3 at 1 uM
[3] = biological target: Tyrosine-protein kinase FRK (Homo sapiens) (UniProt P42685); experiment: Inhibition of FRK at 1 uM
Chain of Tyrosine-protein kinase FRK (Homo sapiens) (P42685 whole entry): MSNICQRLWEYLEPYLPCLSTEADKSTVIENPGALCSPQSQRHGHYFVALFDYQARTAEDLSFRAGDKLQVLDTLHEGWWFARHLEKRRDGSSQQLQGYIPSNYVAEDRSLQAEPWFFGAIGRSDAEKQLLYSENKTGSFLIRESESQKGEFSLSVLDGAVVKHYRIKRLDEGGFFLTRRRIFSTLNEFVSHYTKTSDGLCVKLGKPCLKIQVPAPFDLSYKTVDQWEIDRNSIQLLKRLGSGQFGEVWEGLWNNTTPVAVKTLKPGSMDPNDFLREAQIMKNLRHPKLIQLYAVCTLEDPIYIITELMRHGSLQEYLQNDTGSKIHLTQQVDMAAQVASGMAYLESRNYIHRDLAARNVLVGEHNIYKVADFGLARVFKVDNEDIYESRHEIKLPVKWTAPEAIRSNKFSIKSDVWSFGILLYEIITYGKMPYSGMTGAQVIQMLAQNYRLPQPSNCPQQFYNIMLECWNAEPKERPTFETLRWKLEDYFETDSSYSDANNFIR

[4] = biological target: Aurora kinase A (Homo sapiens) (UniProt O14965); experiment: Inhibition of AURKA at 1 uM
Summary of the method: (§1)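 Competition binding screen across a kinase panel with compound at 1 μM. Read-out is % competition. Kinases not hit at this concentration were scored '<50'. No Kd was determined for hits.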

[5] = biological target: Serine/threonine-protein kinase PAK 1 (Homo sapiens) (UniProt Q13153); experiment: Inhibition of PAK1 at 1 uM
[6] = biological target: Serine/threonine-protein kinase MARK2 (Homo sapiens) (UniProt Q7KZI7); experiment: Inhibition of MARK2 at 1 uM
[7] = biological target: Calcium/calmodulin-dependent protein kinase type 1 (Homo sapiens) (UniProt Q14012); experiment: Inhibition of CAMK1 at 1 uM; summary of the method: as §1
[8] = biological target: Membrane-associated tyrosine- and threonine-specific cdc2-inhibitory kinase (Homo sapiens) (UniProt Q99640); experiment: Inhibition of PKMYT1 at 1 uM
[9] = biological target: Fibroblast growth factor receptor 3 (Homo sapiens) (UniProt P22607); experiment: Inhibition of FGFR3 at 1 uM
Chain of Fibroblast growth factor receptor 3 (Homo sapiens) (P22607 23-806 limits assumed): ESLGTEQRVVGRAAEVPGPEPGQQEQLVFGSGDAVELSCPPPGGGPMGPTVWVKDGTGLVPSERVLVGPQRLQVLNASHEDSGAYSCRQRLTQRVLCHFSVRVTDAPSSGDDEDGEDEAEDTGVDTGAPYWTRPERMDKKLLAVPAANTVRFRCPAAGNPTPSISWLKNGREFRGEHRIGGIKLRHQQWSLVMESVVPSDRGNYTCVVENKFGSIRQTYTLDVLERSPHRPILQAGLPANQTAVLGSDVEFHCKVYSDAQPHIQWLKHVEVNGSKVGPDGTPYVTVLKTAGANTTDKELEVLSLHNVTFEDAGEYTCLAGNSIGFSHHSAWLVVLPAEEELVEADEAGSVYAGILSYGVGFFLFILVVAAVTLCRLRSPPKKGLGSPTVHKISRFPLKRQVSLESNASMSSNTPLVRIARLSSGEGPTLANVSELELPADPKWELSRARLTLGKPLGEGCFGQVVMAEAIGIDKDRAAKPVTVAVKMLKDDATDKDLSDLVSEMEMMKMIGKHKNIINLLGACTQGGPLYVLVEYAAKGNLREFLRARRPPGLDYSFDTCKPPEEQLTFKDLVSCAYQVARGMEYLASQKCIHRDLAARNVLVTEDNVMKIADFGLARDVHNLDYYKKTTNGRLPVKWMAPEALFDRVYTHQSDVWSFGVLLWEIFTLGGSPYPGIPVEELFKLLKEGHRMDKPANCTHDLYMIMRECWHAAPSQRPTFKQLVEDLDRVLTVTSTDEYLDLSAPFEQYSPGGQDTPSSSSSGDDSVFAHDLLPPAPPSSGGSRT

[10] = biological target: Calcium/calmodulin-dependent protein kinase type 1G (Homo sapiens) (UniProt Q96NX5); experiment: Inhibition of CAMK1G at 1 uM; summary of the method: as §1
Chain of Calcium/calmodulin-dependent protein kinase type 1G (Homo sapiens) (Q96NX5 whole entry): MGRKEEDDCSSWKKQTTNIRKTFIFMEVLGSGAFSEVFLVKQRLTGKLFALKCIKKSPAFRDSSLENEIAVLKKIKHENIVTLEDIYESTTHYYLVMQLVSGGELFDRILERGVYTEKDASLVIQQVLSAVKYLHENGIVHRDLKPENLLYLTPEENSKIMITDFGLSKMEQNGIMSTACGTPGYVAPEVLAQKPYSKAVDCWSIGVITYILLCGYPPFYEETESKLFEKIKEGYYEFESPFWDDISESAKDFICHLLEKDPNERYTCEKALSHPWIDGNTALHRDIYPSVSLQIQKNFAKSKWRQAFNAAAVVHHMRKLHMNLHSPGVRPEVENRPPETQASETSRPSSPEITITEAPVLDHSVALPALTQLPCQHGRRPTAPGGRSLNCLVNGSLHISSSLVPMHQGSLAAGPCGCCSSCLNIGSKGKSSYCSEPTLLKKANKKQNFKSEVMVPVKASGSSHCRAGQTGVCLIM

[11] = biological target: MAP kinase-interacting serine/threonine-protein kinase 2 (Homo sapiens) (UniProt Q9HBH9); experiment: Inhibition of MKNK2 at 1 uM
[12] = biological target: AP2-associated protein kinase 1 (Homo sapiens) (UniProt Q2M2I8); experiment: Inhibition of AAK1 at 1 uM
[13] = biological target: Calcium/calmodulin-dependent protein kinase type II subunit beta (Homo sapiens) (UniProt Q13554); experiment: Inhibition of CAMK2B at 1 uM; summary of the method: as §1
[14] = biological target: LIM domain kinase 1 (Homo sapiens) (UniProt P53667); experiment: Inhibition of LIMK1 at 1 uM
[15] = biological target: Tyrosine-protein kinase TXK (Homo sapiens) (UniProt P42681); experiment: Inhibition of TXK at 1 uM
[16] = biological target: Cytoplasmic tyrosine-protein kinase BMX (Homo sapiens) (UniProt P51813); experiment: Inhibition of BMX at 1 uM; summary of the method: as §1
Chain of Cytoplasmic tyrosine-protein kinase BMX (Homo sapiens) (P51813 whole entry): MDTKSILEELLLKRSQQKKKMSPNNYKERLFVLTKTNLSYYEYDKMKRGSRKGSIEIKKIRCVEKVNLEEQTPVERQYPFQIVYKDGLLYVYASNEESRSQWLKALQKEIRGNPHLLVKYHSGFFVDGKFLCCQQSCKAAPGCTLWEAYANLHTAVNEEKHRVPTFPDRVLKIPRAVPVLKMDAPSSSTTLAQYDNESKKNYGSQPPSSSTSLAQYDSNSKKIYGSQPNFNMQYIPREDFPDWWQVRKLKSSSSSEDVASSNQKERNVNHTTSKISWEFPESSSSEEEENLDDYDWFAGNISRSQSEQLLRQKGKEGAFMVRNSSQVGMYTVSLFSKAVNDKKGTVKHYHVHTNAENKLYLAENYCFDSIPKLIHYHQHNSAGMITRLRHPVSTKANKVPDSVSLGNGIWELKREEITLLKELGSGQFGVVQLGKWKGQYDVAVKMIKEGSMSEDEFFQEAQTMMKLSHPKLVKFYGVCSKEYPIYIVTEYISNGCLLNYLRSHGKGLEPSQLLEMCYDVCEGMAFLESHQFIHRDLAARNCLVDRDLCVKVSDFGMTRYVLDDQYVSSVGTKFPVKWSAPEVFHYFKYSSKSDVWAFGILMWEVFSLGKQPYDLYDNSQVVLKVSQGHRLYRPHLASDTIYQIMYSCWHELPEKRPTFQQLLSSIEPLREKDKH

[17] = biological target: Protein-tyrosine kinase 6 (Homo sapiens) (UniProt Q13882); experiment: Inhibition of PTK6 at 1 uM
[18] = biological target: Insulin-like growth factor 1 receptor (Homo sapiens, UniProt P08069); experiment: Inhibition of IGF1R at 1 uM
[19] = biological target: Ephrin type-B receptor 1 (Homo sapiens) (UniProt P54762); experiment: Inhibition of EPHB1 at 1 uM
Chain of Ephrin type-B receptor 1 (Homo sapiens) (P54762 whole entry): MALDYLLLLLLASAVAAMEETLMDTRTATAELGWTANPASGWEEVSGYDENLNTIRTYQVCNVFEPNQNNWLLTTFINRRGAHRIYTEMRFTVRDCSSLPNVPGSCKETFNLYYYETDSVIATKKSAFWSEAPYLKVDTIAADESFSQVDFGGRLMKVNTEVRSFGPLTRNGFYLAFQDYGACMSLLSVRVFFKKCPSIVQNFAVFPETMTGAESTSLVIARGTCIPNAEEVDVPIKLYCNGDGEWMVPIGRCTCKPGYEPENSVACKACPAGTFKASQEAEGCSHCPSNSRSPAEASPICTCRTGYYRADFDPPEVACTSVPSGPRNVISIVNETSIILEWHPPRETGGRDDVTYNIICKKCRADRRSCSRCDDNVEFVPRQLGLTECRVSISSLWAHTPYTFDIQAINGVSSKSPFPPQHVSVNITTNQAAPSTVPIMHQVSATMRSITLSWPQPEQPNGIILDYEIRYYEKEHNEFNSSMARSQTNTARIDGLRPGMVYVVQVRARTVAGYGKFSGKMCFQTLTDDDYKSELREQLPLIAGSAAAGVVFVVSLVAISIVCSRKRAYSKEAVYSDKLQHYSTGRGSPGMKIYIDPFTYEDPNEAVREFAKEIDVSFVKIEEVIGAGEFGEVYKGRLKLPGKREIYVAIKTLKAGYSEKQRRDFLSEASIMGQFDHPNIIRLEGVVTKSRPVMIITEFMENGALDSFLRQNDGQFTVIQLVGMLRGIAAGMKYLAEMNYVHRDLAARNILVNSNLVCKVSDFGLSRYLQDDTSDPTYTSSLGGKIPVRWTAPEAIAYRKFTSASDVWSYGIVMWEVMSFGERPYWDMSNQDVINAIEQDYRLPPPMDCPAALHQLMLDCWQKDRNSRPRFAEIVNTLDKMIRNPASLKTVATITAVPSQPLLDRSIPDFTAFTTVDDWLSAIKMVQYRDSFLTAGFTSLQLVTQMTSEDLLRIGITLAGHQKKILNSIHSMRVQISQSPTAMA

[20] = biological target: Tyrosine-protein kinase Fer (Homo sapiens) (UniProt P16591); experiment: Inhibition of FER at 1 uM
Chain of Tyrosine-protein kinase Fer (Homo sapiens) (P16591 whole entry, looked up): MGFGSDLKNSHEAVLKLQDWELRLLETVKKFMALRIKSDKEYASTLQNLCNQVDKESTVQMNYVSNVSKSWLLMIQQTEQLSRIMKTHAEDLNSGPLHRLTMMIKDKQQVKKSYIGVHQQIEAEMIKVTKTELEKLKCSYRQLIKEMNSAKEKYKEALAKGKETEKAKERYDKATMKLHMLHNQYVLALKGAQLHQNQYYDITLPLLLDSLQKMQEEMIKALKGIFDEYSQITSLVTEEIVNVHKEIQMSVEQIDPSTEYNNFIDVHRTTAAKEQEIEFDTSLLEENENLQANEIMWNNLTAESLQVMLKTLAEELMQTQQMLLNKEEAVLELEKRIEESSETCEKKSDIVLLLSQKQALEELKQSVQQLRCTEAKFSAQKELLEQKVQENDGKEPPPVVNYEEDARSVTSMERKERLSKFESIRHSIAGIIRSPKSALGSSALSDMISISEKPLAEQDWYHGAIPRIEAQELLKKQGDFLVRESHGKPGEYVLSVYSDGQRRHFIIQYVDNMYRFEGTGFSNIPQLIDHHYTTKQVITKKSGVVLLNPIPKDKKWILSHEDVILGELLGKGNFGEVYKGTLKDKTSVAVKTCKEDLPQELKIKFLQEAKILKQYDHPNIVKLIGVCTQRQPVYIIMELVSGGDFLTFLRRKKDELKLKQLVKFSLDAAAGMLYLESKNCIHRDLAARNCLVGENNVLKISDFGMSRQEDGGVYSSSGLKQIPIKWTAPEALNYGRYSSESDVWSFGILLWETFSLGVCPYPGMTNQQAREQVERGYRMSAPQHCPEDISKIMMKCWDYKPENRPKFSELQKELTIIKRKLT

[21] = biological target: Serine/threonine-protein kinase PAK 4 (Homo sapiens) (UniProt O96013); experiment: Inhibition of PAK4 at 1 uM
[22] = biological target: Phosphorylase b kinase gamma catalytic chain, skeletal muscle/heart isoform (Homo sapiens) (UniProt Q16816); experiment: Inhibition of PHKG1 at 1 uM
[23] = biological target: Fibroblast growth factor receptor 2 (Homo sapiens) (UniProt P21802); experiment: Inhibition of FGFR2 at 1 uM
[24] = biological target: Mitogen-activated protein kinase 14 (Homo sapiens) (UniProt Q16539); experiment: Inhibition of p38-alpha at 1 uM
[25] = biological target: Casein kinase I isoform epsilon (Homo sapiens) (UniProt P49674); experiment: Inhibition of CSNK1E at 1 uM

Chain of Mitogen-activated protein kinase 10 (Homo sapiens) (P53779 whole entry): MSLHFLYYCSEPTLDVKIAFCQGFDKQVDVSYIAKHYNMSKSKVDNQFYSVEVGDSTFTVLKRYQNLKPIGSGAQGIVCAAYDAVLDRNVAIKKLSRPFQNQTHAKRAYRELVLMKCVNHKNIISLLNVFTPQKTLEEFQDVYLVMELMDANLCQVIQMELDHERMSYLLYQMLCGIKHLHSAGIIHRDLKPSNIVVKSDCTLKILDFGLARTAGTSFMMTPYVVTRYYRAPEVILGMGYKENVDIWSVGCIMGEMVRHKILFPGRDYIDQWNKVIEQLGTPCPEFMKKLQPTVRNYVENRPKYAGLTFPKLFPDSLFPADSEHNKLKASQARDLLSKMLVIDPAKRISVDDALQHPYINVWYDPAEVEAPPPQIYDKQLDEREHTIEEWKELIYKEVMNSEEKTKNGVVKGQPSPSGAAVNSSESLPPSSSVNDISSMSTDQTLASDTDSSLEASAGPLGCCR

inhibition [1]: 89%
inhibition [2]: 66%
inhibition [3]: < 50%
inhibition [4]: < 50%
inhibition [5]: < 50%
inhibition [6]: < 50%
inhibition [7]: < 50%
inhibition [8]: < 50%
inhibition [9]: < 50%
inhibition [10]: < 50%
inhibition [11]: < 50%
inhibition [12]: 84%
inhibition [13]: < 50%
inhibition [14]: < 50%
inhibition [15]: < 50%
inhibition [16]: < 50%
inhibition [17]: < 50%
inhibition [18]: < 50%
inhibition [19]: < 50%
inhibition [20]: < 50%
inhibition [21]: < 50%
inhibition [22]: < 50%
inhibition [23]: < 50%
inhibition [24]: < 50%
inhibition [25]: < 50%
Compound: CN1CCN(c2ccc(Nc3nc(N)c(C(=O)c4ccc5c(c4)OCCO5)s3)cc2)CC1
